Source: ChEMBL document CHEMBL4196195, “( R)- N-(1-Methyl-2-hydroxyethyl)-13-( S)-methyl-arachidonamide (AMG315): A Novel Chiral Potent Endocannabinoid Ligand with Stability to Metabolizing Enzymes” (J Med Chem, 2018)
Active and inactive are the calls of the source.

Columns and labels:
[1] = target: T1, MGL (monoglyceride lipase) (Homo sapiens, UniProt Q99685); assay: Stability assessed as human MGL-mediated compound hydrolysis by HPLC analysis; format: ADME; conditions: read-out: Stability
T1 sequence (Q99685 whole entry): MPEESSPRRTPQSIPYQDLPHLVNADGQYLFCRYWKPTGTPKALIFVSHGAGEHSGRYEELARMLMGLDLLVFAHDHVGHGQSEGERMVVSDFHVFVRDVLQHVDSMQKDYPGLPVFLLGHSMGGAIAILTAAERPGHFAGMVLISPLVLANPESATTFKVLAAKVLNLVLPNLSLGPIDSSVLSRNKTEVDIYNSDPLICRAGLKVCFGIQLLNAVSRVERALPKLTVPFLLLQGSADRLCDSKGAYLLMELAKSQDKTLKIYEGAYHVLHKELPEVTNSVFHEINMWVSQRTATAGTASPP
Outline: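 Human MGL or ABHD6 expressed in E. coli BL21(DE3); cell lysate in 150 mM NaCl, 50 mM Tris, 1% Triton X-100, pH 8.0. Lysate (0.5 µg total protein) incubated at 37 °C with compound or 2-AG reference for 30 min. Samples at 0–30 min quenched in acetonitrile. Analysed by C18 reversed-phase HPLC with UV at 204 nm against external standards.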

[2] = target: T2, FAAH (fatty-acid amide hydrolase 1) (Homo sapiens, UniProt O00519); assay: Stability assessed as human FAAH-mediated compound hydrolysis by LC-MS/MS analysis; format: ADME; conditions: human FAAH (fatty-acid amide hydrolase 1), read-out: Stability
T2 sequence (O00519 whole entry): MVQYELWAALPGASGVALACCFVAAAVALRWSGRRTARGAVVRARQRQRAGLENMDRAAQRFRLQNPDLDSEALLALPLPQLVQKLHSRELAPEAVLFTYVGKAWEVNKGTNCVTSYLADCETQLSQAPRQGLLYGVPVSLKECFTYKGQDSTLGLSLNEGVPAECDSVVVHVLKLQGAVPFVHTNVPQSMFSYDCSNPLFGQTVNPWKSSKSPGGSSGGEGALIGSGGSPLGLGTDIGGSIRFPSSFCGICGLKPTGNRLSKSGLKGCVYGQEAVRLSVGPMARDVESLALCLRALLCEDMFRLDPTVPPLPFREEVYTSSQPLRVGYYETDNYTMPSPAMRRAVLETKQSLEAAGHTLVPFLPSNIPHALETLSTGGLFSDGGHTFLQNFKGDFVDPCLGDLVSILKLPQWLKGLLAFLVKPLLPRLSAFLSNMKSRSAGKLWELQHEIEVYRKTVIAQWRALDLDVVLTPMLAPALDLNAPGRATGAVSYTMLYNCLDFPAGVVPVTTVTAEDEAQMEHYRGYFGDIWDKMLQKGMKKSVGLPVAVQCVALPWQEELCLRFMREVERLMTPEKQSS
Outline: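 Expressed, partially purified rat or human FAAH incubated with compound, or AEA as reference substrate, for 30 min. Aliquots at time points quenched in acetonitrile to precipitate protein. Remaining compound measured by LC-MS/MS on a cyano column with 10 mM ammonium acetate pH 7.3/methanol at 0.5 mL/min.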

[3] = system: Mus musculus; assay: Antiallodynic activity in CD1 mouse model of CFA-induced inflammatory pain assessed as increase in CFA-reduced mechanical paw withdrawal threshold at 5 mg/kg, ip measured at 10 mins post injection; format: functional, organism-based
Outline: (§1)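 Adult male mice (39 ± 10 g), wild-type CD1 or CB1 KO on CD1 background, single housed. CFA:saline 1:1 (20 μL) injected intraplantar into right hind paw; 48 h allowed before dosing. Drug given ip in 5 mL/kg, vehicle group included. Electronic von Frey (90 g probe) after ≥30 min habituation, read in duplicate per paw, at baseline, 48 h post-CFA and 10, 30, 60, 120 min post-dose. Two-way mixed ANOVA with Bonferroni post hoc tests.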

[4] = system: Mus musculus; assay: Antiallodynic activity in CD1 mouse model of CFA-induced inflammatory pain assessed as increase in CFA-reduced mechanical paw withdrawal threshold at 5 mg/kg, ip measured at 60 mins post injection; format: functional, organism-based; outline: as §1
[5] = target: Cannabinoid receptor 2 (Mus musculus, UniProt P47936); assay: Displacement of [3H]CP-55,940 from mouse CB2 receptor expressed in HEK293 cell membranes in absence of FAAH inhibitor PMSF by radioligand binding assay
Outline: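 Membranes from HEK293 cells expressing human or mouse CB2 (preparations lacking FAAH activity), competing against [3H]CP-55,940. IC50 by nonlinear regression, converted to Ki. Three independent experiments run in triplicate; Ki is the mean of the three.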

[6] = target: Cannabinoid receptor 1 (Rattus norvegicus, UniProt P20272); assay: Agonist activity at rat CB1 receptor expressed in HEK293 cells assessed as inhibition of forskolin-induced cAMP accumulation incubated for 30 mins; format: functional, cell-based; conditions: read-out: EC50
Outline: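 HEK293 cells stably expressing rCB1, harvested with nonenzymatic dissociation reagent, washed in HBSS, 1000–1500 cells/well. Test compound at various concentrations with forskolin (2 μM final) in stimulation buffer, 30 min at room temperature. cAMP read by TR-FRET (Eu-cAMP tracer plus ULight anti-cAMP, 60 min room temperature). Forskolin-stimulated cAMP set to 100%. EC50 from nonlinear regression; two independent experiments in triplicate.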

[7] = system: Mus musculus; assay: Antiallodynic activity in CD1 mouse model of CFA-induced inflammatory pain assessed as increase in CFA-reduced mechanical paw withdrawal threshold at 5 mg/kg, ip measured up to 30 mins post injection; format: functional, organism-based; outline: as §1
[8] = system: Mus musculus; assay: Effect on mechanical paw withdrawal threshold of contralateral paw in CB1 receptor knockout CD1 mouse model of CFA-induced inflammatory pain at 5 mg/kg, ip measured at 10 to 120 mins post injection; format: ADME, organism-based; conditions: in vivo
Outline: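 Wild-type CD1 or CB1 KO (CD1 background) adult male mice. Unilateral intraplantar CFA:saline 1:1 (20 μL) into right hind paw, 48 h before ip dosing (5 mL/kg); vehicle controls. Threshold of the uninjected contralateral paw measured by electronic von Frey (90 g probe), duplicate readings averaged, at 10, 30, 60, 120 min post-dose. Two-way mixed ANOVA.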

[9] = system: Mus musculus; assay: Antiallodynic activity in CD1 mouse model of CFA-induced inflammatory pain assessed as increase in CFA-reduced mechanical paw withdrawal threshold at 5 mg/kg, ip measured at 120 mins post injection; format: functional, organism-based; outline: as §1

Cannabinoid receptor 1, sequence (P20272 whole entry): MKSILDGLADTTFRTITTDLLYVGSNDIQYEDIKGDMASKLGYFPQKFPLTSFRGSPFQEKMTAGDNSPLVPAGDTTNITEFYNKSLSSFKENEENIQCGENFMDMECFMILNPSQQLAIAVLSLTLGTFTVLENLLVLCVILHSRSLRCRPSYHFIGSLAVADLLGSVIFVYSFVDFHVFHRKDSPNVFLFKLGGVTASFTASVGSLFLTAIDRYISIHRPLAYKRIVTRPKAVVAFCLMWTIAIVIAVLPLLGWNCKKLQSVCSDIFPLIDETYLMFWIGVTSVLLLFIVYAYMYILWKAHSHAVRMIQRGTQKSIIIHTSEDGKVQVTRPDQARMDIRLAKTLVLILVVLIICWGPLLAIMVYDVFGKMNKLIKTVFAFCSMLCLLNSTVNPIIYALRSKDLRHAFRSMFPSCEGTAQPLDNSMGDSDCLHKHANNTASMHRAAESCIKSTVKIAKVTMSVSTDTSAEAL
Cannabinoid receptor 2, sequence (P47936 whole entry): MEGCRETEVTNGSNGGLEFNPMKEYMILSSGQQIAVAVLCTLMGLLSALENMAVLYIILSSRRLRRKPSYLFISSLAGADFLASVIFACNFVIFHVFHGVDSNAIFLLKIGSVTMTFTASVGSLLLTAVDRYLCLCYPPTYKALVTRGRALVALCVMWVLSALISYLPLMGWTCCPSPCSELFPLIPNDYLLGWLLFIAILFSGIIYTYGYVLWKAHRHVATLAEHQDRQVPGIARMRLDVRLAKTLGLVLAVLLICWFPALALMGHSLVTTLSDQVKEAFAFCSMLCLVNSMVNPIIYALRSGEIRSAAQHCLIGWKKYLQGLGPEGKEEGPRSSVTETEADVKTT

Compound: CCCCC/C=C\[C@H](C)/C=C\C/C=C\C/C=C\CCCC(=O)N[C@H](C)CO
- half-life [1]: 30 min
- half-life [2]: 30 min
- Activity [3]: Active
- Activity [4]: Active
- Ki [5]: 0.653 µM
- EC50 [6]: 0.0006 µM
- Activity [7]: Active
- Activity [8]: Non-Toxic
- Activity [9]: inactive
